Assays:
[1] = target: T1, 85/88 kDa calcium-independent phospholipase A2 (Homo sapiens) (UniProt O60733); test: Inhibition of human recombinant group 6A iPLA2 expressed in Sf9 insect cells after 30 mins by Dole assay
T1 sequence (whole entry): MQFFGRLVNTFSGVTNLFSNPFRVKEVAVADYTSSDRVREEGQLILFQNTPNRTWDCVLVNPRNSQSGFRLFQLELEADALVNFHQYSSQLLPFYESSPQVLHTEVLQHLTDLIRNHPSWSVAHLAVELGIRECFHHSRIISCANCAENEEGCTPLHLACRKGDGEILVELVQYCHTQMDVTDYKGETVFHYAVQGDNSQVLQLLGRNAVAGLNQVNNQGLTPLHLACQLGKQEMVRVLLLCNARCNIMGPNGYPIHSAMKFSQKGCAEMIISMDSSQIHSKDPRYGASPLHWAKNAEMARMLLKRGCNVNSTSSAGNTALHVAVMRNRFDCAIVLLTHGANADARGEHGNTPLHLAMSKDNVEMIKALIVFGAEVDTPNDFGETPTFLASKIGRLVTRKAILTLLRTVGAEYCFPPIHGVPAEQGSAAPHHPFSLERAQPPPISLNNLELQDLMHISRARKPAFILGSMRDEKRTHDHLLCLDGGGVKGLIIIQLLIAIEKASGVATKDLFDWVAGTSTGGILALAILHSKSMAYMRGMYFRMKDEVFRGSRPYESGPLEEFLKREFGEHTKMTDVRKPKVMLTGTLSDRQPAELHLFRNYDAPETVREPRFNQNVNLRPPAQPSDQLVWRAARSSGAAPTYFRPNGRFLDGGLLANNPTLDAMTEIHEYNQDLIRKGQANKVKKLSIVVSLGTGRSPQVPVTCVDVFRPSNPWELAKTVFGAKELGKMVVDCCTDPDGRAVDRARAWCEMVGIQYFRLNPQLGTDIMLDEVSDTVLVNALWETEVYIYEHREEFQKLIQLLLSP
How it was run: (§1)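 Screen at 0.091 mole fraction (mean, SE, n = 3). XI(50), the inhibitor mole fraction giving 50% inhibition, fitted sigmoidally from typically 7 levels between 0.00091 and 0.091.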

[2] = target: T2, Phospholipase A2 group V (Homo sapiens) (UniProt P39877); test: Inhibition of human group 5 sPLA2 at 0.091 mol fraction after 30 mins
T2 sequence (whole entry): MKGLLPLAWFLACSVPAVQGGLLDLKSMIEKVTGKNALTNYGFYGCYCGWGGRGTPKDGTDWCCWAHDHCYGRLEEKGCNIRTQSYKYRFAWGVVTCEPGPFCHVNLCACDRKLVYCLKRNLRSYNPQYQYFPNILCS
How it was run: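 Inhibitor screened at 0.091 mole fraction of the micelle interface. Average percent inhibition reported (standard error, n = 3); 25% or less inhibition taken as none.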

[3] = target: T3, Cytosolic phospholipase A2 (Homo sapiens) (UniProt P47712); test: Inhibition of human group […] cPLA2 at 0.091 mol fraction after 30 mins by Dole assay
T3 sequence (whole entry): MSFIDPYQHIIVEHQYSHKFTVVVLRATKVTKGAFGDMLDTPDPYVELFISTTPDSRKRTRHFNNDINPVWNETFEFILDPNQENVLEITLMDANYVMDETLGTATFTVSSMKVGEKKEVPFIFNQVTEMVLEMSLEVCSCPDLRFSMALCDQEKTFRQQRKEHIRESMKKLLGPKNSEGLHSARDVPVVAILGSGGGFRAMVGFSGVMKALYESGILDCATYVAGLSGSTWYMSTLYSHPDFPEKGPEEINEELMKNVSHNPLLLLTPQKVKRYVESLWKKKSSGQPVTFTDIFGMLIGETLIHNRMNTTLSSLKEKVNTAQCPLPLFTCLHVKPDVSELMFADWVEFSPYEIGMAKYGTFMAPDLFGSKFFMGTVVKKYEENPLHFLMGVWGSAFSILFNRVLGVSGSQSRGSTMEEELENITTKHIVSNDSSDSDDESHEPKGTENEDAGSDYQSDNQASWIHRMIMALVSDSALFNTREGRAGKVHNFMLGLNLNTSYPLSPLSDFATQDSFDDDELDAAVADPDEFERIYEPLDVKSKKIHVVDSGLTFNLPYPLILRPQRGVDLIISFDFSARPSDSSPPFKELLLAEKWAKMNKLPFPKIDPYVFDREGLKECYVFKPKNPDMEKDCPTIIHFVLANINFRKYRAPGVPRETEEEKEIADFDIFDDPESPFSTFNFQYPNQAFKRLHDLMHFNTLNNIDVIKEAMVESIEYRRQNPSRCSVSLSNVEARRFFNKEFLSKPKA
How it was run: (§2)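 Screened at 0.091 mole fraction (mean, SE, n = 3). XI(50) from % inhibition vs inhibitor mole fraction, typically 7 levels 0.00091–0.091, fitted by symmetrical sigmoidal non-linear regression.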

Homo sapiens [4] = species on record: Homo sapiens; test: Selectivity ratio for inhibition of human recombinant group 6A iPLA2 over inhibition of human group 5 sPLA2
[5] = target: T1, 85/88 kDa calcium-independent phospholipase A2 (Homo sapiens); test: Inhibition of human recombinant group 6A iPLA2 expressed in Sf9 insect cells at 0.091 mol fraction after 30 mins by Dole assay; how it was run: as §1
Homo sapiens [6] = species on record: Homo sapiens; test: Selectivity ratio for inhibition of human recombinant group 6A iPLA2 over inhibition of human group […] cPLA2
How it was run: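 Ratio derived from XI(50) values for the two enzymes, using the modified Dole assay with 14C-labelled PAPC in Triton X-100 mixed micelles. GVIA iPLA2: 400 μM Triton X-100, 98.3 μM PAPC, 1.7 μM 14C-PAPC, 100 mM HEPES pH 7.5, 2 mM ATP, 4 mM DTT. GIVA cPLA2: 400 μM Triton X-100, 97 μM PAPC, 1.8 μM 14C-PAPC, 3 μM PIP2, 100 mM HEPES pH 7.5, 90 μM CaCl2, 2 mM DTT, 0.1 mg/ml BSA. XI(50) comes from a sigmoidal fit of % inhibition versus log mole fraction (typically 7 points, 0.00091–0.091).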

[7] = target: T3, Cytosolic phospholipase A2 (Homo sapiens); test: Inhibition of human group […] cPLA2 after 30 mins by Dole assay; how it was run: as §2

Compound | XI50 (mole fraction) [1] | inhibition [2] | inhibition [3] | Ratio (Homo sapiens [4]) | inhibition [5] | Ratio (Homo sapiens [6]) | XI50 (mole fraction) [7]
O=C(CCCCc1ccccc1)C(F)(F)C(F)(F)F | 0.0014 | – | – | – | – | – | –
O=C(C(F)CCCc1ccccc1)C(F)(F)C(F)(F)C(F)(F)F (stereo unspecified) | 0.0005 | 36.1% | 79.9% | > 180 | 100% | 76 | –
CCCCCCCCc1ccc(OCCCC(=O)C(F)(F)F)cc1 | 0.0029 | 61.4% | 91.5% | – | 99.4% | – | 0.022
OC(CCCCc1ccccc1)C(F)(F)C(F)(F)C(F)(F)F (stereo unspecified) | 0.0258 | 65.8% | 82% | – | 97% | – | –
O=C(CCCCCc1ccccc1)C(F)(F)C(F)(F)C(F)(F)F | 0.003 | – | – | – | 98.4% | – | –
O=C(CCCCc1ccccc1)C(F)(F)C(F)(F)C(F)(F)F | 0.0022 | 61.8% | 32.6% | – | 99.4% | – | –
O=C(C(F)CCCCc1ccccc1)C(F)(F)F (stereo unspecified) | 0.0013 | – | 66% | – | 98.8% | – | –
O=C(/C=C/C=C/c1ccccc1)C(F)(F)C(F)(F)F | 0.0313 | – | 59% | – | 96% | – | –
O=Cc1ccc(CCCCC(=O)C(F)(F)C(F)(F)F)o1 | 0.0262 | 41.9% | – | – | 84.4% | – | –
O=C(CCCOc1ccccc1)C(F)(F)C(F)(F)F | 0.0036 | – | – | – | 99.1% | – | –
O=C(C(F)CCCc1ccccc1)C(F)(F)F (stereo unspecified) | 0.0025 | – | 52.1% | – | 97.6% | – | –
CCCCCCCCc1ccc(OCCCC(=O)C(F)(F)C(F)(F)F)cc1 | 0.0024 | 63% | 88.8% | – | 99.4% | – | –
OC(CCCCc1ccccc1)C(F)(F)C(F)(F)F (stereo unspecified) | 0.039 | 67.3% | 44.8% | – | 94.3% | – | –
O=C(C(F)CCCc1ccccc1)C(F)(F)C(F)(F)F (stereo unspecified) | 0.0005 | 39.1% | 68.4% | – | 100% | – | –
O=C(CCCCc1ccc2ccccc2c1)C(F)(F)F | 0.0002 | 36.8% | 80.8% | > 455 | 99.9% | 195 | –
O=C(CCCCc1ccc2ccccc2c1)C(F)(F)C(F)(F)C(F)(F)F | 0.001 | 46.3% | 55.8% | – | 99.7% | – | –
O=C(CCCCc1ccc2ccccc2c1)C(F)(F)C(F)(F)F | 0.0006 | 58.4% | 77.1% | – | 99.8% | – | –
O=C(/C=C/c1ccccc1)C(F)(F)C(F)(F)F | 0.0066 | 76.9% | – | – | 96.4% | – | –
CCCCCCCC/C=C\CCCCCCCC(=O)C(F)(F)C(F)(F)C(F)(F)F | 0.0574 | 33.9% | 57% | – | 80.6% | – | –
CCCCCCOc1ccc(CCCCC(=O)C(F)(F)C(F)(F)F)cc1 | 0.0084 | 71.7% | 76.1% | – | 98.3% | – | –
CCCCCCOc1ccc(CCCCC(=O)C(F)(F)C(F)(F)C(F)(F)F)cc1 | 0.0136 | 76.9% | 43.7% | – | 95.8% | – | –
CCCCCCCC/C=C\CCCCCCCC(=O)C(F)(F)C(F)(F)F | 0.0192 | 67% | 41.4% | – | 95.5% | – | –

From ChEMBL document CHEMBL1157935, “Potent and selective fluoroketone inhibitors of group VIA calcium-independent phospholipase A2” (J Med Chem, 2010)
